Data reported in ChEMBL document CHEMBL1125878, “Aminoalkynyldithianes. A new class of calcium channel blockers” (J Med Chem, 1991).

Columns and labels:
Type in all cases: functional
Cavia porcellus [1] = species: Cavia porcellus; experiment: Antagonism of calcium-induced contractions of guinea pig ileal strips
How it was run: (§1)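 Guinea pig ileal strips held at 0.5 g resting tension, equilibrated 60 min, isometric recording. Depolarized with KCl (80 mM) 6 min, then cumulative CaCl2 0.2-8.0 mM; wash, control curve, then curves with three drug concentrations added right after KCl (6 min). Kb = concentration giving 2-fold rightward shift, from EC50 ratios; means of 3-10 experiments ± SE.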

[2] = The compound was tested for inhibition of calcium influx into neuronal (NG108-15) cells; conditions: Mus musculus
How it was run: (§2)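 NG108-15 cells, differentiated with dibutyryl cAMP (1.0 mM, 4 days), loaded with Quin 2-AM (100 μM) 1 h at 37 °C, washed. Suspensions (ca. 3 × 10^6 cells) at 37 °C preincubated 1 min with drug, then depolarized with KCl (50 mM); fluorescence ex 339/em 492 nm. IC50 = half-maximal fluorescence decrease, logit analysis; means ± SE.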

Cavia porcellus [3] = species: Cavia porcellus; experiment: The compound was tested for antagonism of calcium-induced contractions of guinea pig ileal strips.; how it was run: as §1
[4] = The compound was tested for inhibition of calcium influx into neuronal (NG108-15) cells.; conditions: Mus musculus; how it was run: as §2

Compound	Kb (Cavia porcellus [1])	other results
CCN(CC)CC#CCCC1(C2(O)c3ccccc3C=Cc3ccccc32)SCCCS1	300 nM	–
CCN(C)CC#CCCC1(C2(O)c3ccccc3Sc3ccc(Cl)cc32)SCCCS1 (stereo not drawn)	2530 nM	–
CN(CC#CCCC1(C2(O)c3ccccc3Sc3ccccc32)SCCCS1)CCCc1ccccc1	4160 nM	–
CN(C)CC#CCCC1(C2(O)c3ccccc3Sc3ccc(Cl)cc32)SCCCS1 (stereo not drawn)	2330 nM	–
CN(CC#CCCC1SCCCS1)CCc1ccc2ccccc2c1	4730 nM	–
COc1ccc(CCN(C)CCCC(C#N)(c2ccc(OC)c(OC)c2)C(C)C)cc1OC (stereo not drawn) [VERAPAMIL]	20 nM	IC50 [2]: 6500 nM
CN(CC#CCCC1(c2ccccc2)SCCCS1)CCc1ccccc1	1740 nM	IC50 [2]: 5400 nM
CCN(CC)CC#CCCC1(C(C)(O)c2ccccc2)SCCCS1 (stereo not drawn)	2510 nM	–
CCCN(CC#CCCCC1(C2(O)c3ccccc3Sc3ccccc32)SCCCS1)CCC	770 nM	–
CN(CC#CCCCC1SCCCS1)Cc1ccccc1	4450 nM	–
COc1ccc(CCN(C)CC#CCC2(c3ccccc3)SCCCS2)cc1OC	1170 nM	IC50 [2]: 1500 nM
CCN(CC)CC#CCCC1(Cc2ccccc2)SCCCS1	1960 nM	–
CN1CCN(CC#CCCC2(C3(O)c4ccccc4Oc4ccccc43)SCCCS2)CC1	490 nM	–
CN(CC#CCCC1SCCCS1)Cc1ccc2ccccc2c1	8330 nM	–
CCCN(CC#CCCCC1(C2(O)c3ccccc3Oc3ccccc32)SCCCS1)CCC	470 nM	–
COc1ccc([C@@H]2Sc3ccccc3N(CCN(C)C)C(=O)[C@@H]2OC(C)=O)cc1 [DILTIAZEM]	–	Kb (Cavia porcellus [3]): 47 nM; IC50 [4]: 14900 nM
CN(CC#CCCC1(C2(O)c3ccccc3Sc3ccc(Cl)cc32)SCCCS1)CCCc1ccccc1 (stereo not drawn)	> 7000 nM	–
CC(C)N(CC#CCCCC1(C2(O)c3ccccc3Oc3ccccc32)SCCCS1)C(C)C	200 nM	IC50 [2]: 4600 nM
CCN(CC)CC#CCCC1(C2(O)CCCc3ccccc32)SCCCS1 (stereo not drawn)	830 nM	–
CN(CC#CCCC1(C2(O)c3ccccc3Sc3ccccc32)SCCCS1)CCCCc1ccccc1	3400 nM	–
CCN(C)CC#CCCC1(C2(O)c3ccccc3Oc3ccccc32)SCCCS1	1510 nM	–

Compound	Kb (Cavia porcellus [1])	other results
CCN(CC)CC#CCCC(O)(c1ccccc1)C1SCCCS1 (stereo not drawn)	6700 nM	IC50 [2]: 17700 nM
CCN(CC)CC#CCCC1(C(O)(c2ccccc2)C2CCCC2)SCCCS1 (stereo not drawn)	980 nM	–
COc1ccc(N(C)CC#CCCC2SCCCS2)cc1OC	2220 nM	–
CN(CC#CCCC1(C2(O)c3ccccc3Oc3ccccc32)SCCCS1)CCCCc1ccccc1	1900 nM	–
CCN(CC#CCCC1(C2(O)c3ccccc3Oc3ccccc32)SCCCS1)C(C)C	460 nM	–
CCN(CC)CC#CCCC1(C2(O)c3ccccc3Sc3ccc(Cl)cc32)SCCCS1 (stereo not drawn)	330 nM	–
CN(CC#CCCC1SCCCS1)CCCc1ccccc1	2980 nM	–
CN(CC#CCCC(O)(c1ccccc1)C1SCCCS1)CCc1ccccc1 (stereo not drawn)	2250 nM	IC50 [2]: 1600 nM
OC1(C2(CCC#CCN3CCCCC3)SCCCS2)c2ccccc2Sc2ccc(Cl)cc21 (stereo not drawn)	6090 nM	–
CCN(CC)CC#CCCC1(C(O)(c2ccccc2)C2CCCCC2)SCCCS1 (stereo not drawn)	1140 nM	–
CCCN(CC#CCC1(c2ccccc2)SCCCS1)CCC	1010 nM	IC50 [2]: 1700 nM
COc1ccc(CCN(C)CC#CCCC(O)(c2ccccc2)C2SCCCS2)cc1OC (stereo not drawn)	1230 nM	IC50 [2]: 1800 nM
CCN(CC)CC#CCCC1(C(c2ccccc2)c2ccccc2)SCCCS1	500 nM	–
OC1(C2(CCC#CCN3CCCCC3)SCCCS2)c2ccccc2Oc2ccccc21	390 nM	IC50 [2]: 6400 nM
CCN(C)CC#CCCC1SCCCS1	–	IC50 [2]: > 10000 nM
OCCN1CCN(CC#CCCC2SCCCS2)CC1	> 10000 nM	–
CCN(CC)CC#CCCC1(C2(O)c3ccccc3Oc3ccccc32)SCCCS1	160 nM	IC50 [2]: 2300 nM
CCN(CC)CC#CCC1(c2ccccc2)SCCCS1	4270 nM	IC50 [2]: 6400 nM
CCCN(CC#CCCCC1SCCCS1)CCC	7500 nM	–
COc1ccc(CCN(C)CC#CCCC(O[Si](C)(C)C)(c2ccccc2)C2SCCCS2)cc1OC (stereo not drawn)	570 nM	–
CCN(CC)CC#CCCC1(C2(O)CCOc3ccccc32)SCCCS1 (stereo not drawn)	1940 nM	–

Compound	Kb (Cavia porcellus [1])	other results
CN(CC#CCCC1(C(O)(c2ccccc2)c2ccccc2)SCCCS1)CCc1ccccc1	2650 nM	–
CN(CC#CCCCC1SCCCS1)CCc1ccccc1	4150 nM	–
CN(CC#CCCC1(C2(O)c3ccccc3Oc3ccccc32)SCCCS1)CCCc1ccccc1	3090 nM	–
CCN(CC)CC#CCCCCC1(C2(O)c3ccccc3Oc3ccccc32)SCCCS1	1740 nM	–
CCOC(=O)C1=C(C)NC(C)=C(C(=O)OC)C1c1cccc([N+](=O)[O-])c1 (stereo not drawn) [NITRENDIPINE]	2 nM	IC50 [2]: 16 nM
CN(C)CC#CCCC1(C2(O)c3ccccc3Sc3ccccc32)SCCCS1	680 nM	–
CN(C)CC#CCCC1(C2(O)c3ccccc3Oc3ccccc32)SCCCS1	1150 nM	–
OC1(C2(CCC#CCN3CCCCC3)SCCCS2)c2ccccc2Sc2ccccc21	3660 nM	–
CCN(CC)CC#CCCC1(C2(O)c3ccccc3Sc3ccccc32)SCCCS1	130 nM	–
CN(CC#CCCC1(C(O)(c2ccccc2)c2ccccc2)SCCCS1)CCCc1ccccc1	1630 nM	–
CCN(CC)CC#CCCCC1(C2(O)c3ccccc3Oc3ccccc32)SCCCS1	170 nM	IC50 [2]: 1000 nM
CN(CC#CCCC1SCCCS1)Cc1ccccc1	8020 nM	–
CN(CC#CCCC1(C(O)(c2ccccc2)c2ccccc2)SCCCS1)Cc1ccccc1	3170 nM	–
CN(CC#CCCC1SCCCS1)CCc1ccccc1	2270 nM	–
CCN(C)CC#CCCC1(C2(O)c3ccccc3Sc3ccccc32)SCCCS1	570 nM	–
CN(CC#CCCC1SCCCS1)CCc1cccc2ccccc12	1520 nM	–
CCN(CC)CC#CCCC1(C2(O)c3ccccc3CCc3ccccc32)SCCCS1	1270 nM	–
CN(CC#CCCC1SCCCS1)CCCCc1ccccc1	3430 nM	–
CCN(CC)CC#CCCC1(c2ccccc2)SCCCS1	900 nM	IC50 [2]: 6800 nM
CCN(CC)CC#CCCCCC1SCCCS1	> 5000 nM	–
CN(CC#CCCC1(C(O)(c2ccccc2)C2CCCCC2)SCCCS1)CCc1ccccc1 (stereo not drawn)	3750 nM	–
